One assay deals with ER. Nature of the assay: ER-dependent transcriptional activity. The format is cell-based, human. Conditions: MELN cells; for inhibition of luciferase stimulation by E2 (ER antagonism): with 10 nM E2, Tam 1 μM.
Assay [1] has as its target T1, ChEH (Homo sapiens, UniProt Q15125+Q9UBM7). Put plainly: ChEH activity in whole MCF-7 cells. The format is cell-based. The settings on record: for IC50 of ChEH inhibition, fold higher than DDA / ChEH inhibition (in words): MCF-7 cells. The procedure, abridged: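 Whole MCF-7 cells were grown in RPMI with 5% FBS. Conversion to [14C]-CT was resolved by TLC and quantified by densitometry. IC50 came from dose–response curves, as mean±s.e.m. of three independent experiments.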

Assay [2] addresses T2, ChEH (Mus musculus, UniProt O88455+P70245).
T2 sequence (P70245 1-230): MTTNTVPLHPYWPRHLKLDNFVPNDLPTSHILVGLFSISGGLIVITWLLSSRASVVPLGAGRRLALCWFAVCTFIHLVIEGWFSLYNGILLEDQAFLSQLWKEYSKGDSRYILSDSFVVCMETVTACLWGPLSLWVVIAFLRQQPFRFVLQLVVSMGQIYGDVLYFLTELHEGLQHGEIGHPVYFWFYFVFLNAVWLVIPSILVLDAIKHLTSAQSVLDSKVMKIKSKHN
T2 sequence (O88455 1-471): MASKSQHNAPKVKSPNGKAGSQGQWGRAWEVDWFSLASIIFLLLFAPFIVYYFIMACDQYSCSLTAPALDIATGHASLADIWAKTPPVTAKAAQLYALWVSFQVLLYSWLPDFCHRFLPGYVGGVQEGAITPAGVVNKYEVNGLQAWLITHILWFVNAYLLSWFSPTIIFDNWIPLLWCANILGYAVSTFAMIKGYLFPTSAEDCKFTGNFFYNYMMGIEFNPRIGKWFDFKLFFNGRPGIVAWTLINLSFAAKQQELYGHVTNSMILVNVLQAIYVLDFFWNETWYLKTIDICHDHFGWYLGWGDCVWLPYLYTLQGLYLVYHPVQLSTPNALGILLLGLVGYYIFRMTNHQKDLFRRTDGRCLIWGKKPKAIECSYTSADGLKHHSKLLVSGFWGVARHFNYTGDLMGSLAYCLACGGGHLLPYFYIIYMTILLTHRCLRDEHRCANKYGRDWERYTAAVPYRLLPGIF
Nature of the assay: ChEH activity in murine mammary TSA cells. The format is cell-based.

The target in assay [3] is T1, ChEH. Put plainly: ChEH activity in human melanoma SK-Mel-28 cells. The format is cell-based.
Assay [4] deals with T2, ChEH. Nature of the assay: ChEH activity in murine melanoma B16F10 cells. The format is cell-based.
Assay [5] concerns the target T1, ChEH. Put plainly: Modality of ChEH inhibition in MCF-7 cell extracts. The format is biochemical. Conditions: MCF-7 cell extracts, 0.5, 1 and 5 μM DDA; Km increased, Vmax unchanged.
The target in the next assay is T3, Human sEH (Homo sapiens, UniProt P34913).
T3 sequence (P34913 1-555): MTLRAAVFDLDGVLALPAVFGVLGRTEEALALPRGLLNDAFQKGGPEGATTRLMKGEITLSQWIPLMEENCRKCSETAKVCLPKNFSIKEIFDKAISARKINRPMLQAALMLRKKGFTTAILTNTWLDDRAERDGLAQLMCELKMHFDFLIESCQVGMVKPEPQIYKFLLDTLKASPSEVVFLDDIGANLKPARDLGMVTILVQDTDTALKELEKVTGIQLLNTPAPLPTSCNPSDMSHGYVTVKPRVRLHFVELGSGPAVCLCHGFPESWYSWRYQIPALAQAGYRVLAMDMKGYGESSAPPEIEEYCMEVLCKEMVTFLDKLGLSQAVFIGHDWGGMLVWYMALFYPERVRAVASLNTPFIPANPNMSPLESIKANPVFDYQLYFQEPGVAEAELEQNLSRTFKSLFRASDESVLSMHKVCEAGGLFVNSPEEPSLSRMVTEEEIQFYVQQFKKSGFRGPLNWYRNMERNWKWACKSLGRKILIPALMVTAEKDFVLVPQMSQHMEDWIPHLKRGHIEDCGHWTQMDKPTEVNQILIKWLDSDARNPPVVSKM
Nature of the assay: sEH activity assay. The format is biochemical.

The next assay addresses T4, rat mEH (Rattus norvegicus, UniProt P07687).
T4 sequence (P07687 1-455): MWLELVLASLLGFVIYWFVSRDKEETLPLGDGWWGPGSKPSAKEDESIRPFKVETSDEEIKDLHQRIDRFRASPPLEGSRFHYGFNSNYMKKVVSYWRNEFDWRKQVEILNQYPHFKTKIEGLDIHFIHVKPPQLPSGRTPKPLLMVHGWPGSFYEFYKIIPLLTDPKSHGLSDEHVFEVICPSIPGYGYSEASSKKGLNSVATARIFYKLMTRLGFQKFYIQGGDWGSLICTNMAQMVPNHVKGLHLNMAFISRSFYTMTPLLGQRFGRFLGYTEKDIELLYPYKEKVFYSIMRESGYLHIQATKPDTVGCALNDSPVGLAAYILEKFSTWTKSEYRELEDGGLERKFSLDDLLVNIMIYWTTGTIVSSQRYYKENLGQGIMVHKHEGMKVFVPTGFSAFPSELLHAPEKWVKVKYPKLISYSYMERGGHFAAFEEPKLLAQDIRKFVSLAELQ
Put plainly: mEH activity assay. The format is biochemical.

The test system of the next assay is B16F10 melanoma tumours. Put plainly: B16F10 melanoma tumours implanted s.c. into immunocompetent mice. The format is in vivo, mouse. Summed up: (§1)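 Female mice, 6–8 weeks old, held specific-pathogen-free after 2 weeks quarantine. Strains were C57BL/6 for B16F10 and BALB/c for TS/A. 35,000 exponentially growing cells in 150 μl PBS were implanted s.c. into the flank. Dosing was s.c. every 5 days from implantation day, with a s.c. vehicle control (n=10 per group). Survival was by Kaplan–Meier with log-rank test.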

Another assay has as its system TS/A mammary tumours. Nature of the assay: TS/A mammary tumours implanted s.c. into immunocompetent mice. The format is in vivo, mouse. Summed up:
as §1

Another assay deals with B16F10 cells. Nature of the assay: B16F10 cell differentiation in vitro. The format is cell-based, mouse. Conditions: 24 h.
The next assay concerns TS/A cells. Put plainly: TS/A cell differentiation in vitro. The format is cell-based, mouse. The settings on record: 24 h.
Assay [6] has as its system ChEH. The settings on record: microsomes from rat liver; cited from earlier work.
Another assay relates to mouse brain homogenate. Put plainly: DDA neosynthesis assay. The format is biochemical. The settings on record: 2 μM [14C]-5,6α-EC, His 0.5–200 μM, 37 °C, 10 min.
Setting [7] is: B16F10, treated every 5 days from day of implantation, DDA 0.37 μg kg−1 s.c.
[8] abbreviates: TS/A tumours, DDA 3.7 μg kg−1, 30 days.

Each structure is given as a SMILES string. “Also recorded” adds a separate entry of the source.

T1 sequence (Q15125 whole entry): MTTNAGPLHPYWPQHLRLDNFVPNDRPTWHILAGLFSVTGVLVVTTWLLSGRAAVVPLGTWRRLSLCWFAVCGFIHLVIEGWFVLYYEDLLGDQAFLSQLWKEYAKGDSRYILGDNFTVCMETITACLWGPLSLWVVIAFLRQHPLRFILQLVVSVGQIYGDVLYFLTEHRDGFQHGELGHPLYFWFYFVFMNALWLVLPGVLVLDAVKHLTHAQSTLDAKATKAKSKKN
T1 sequence (Q9UBM7 whole entry): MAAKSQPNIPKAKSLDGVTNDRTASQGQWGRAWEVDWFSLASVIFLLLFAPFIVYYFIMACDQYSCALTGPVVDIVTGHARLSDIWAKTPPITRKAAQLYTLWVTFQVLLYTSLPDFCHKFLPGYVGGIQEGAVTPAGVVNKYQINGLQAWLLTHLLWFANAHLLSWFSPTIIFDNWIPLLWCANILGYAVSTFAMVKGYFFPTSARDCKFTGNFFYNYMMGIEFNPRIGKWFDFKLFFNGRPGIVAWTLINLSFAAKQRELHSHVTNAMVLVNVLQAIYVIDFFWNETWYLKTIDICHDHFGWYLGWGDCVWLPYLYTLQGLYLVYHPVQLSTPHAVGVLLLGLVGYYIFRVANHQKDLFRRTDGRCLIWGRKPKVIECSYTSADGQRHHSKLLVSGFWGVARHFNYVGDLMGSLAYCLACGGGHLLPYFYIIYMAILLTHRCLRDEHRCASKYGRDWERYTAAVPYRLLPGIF

Take `CC/C(=C(\c1ccccc1)c1ccc(OCCN(C)C)cc1)c1ccccc1` [Tam, Tamoxifen, reference compound]: the “inhibition of luciferase stimulation by E2 (ER antagonism)” value in the assay with ER is reported as “completely inhibited luciferase expression”.
The IC50 is the point on the concentration scale where inhibition reaches its midpoint. High values mean lower potency, low ones higher potency. Regarding `CC(C)CCC[C@@H](C)[C@H]1CC[C@H]2[C@@H]3C[C@@H](NCCc4c[nH]cn4)[C@@]4(O)C[C@@H](O)CC[C@]4(C)[C@H]3CC[C@]12C` [DDA, 5α-Hydroxy-6β-[2-(1H-imidazol-4-yl)-ethylamino]-cholestan-3β-ol], the IC50 against ChEH [1] was found to be 120 ± 20 nM. This compound also displayed a half-inhibitory concentration (IC50) on ChEH [2] of 284 ± 70 nM. The compound also showed a 50% inhibitory concentration (IC50) against ChEH [3] of 72 ± 15 nM. Moreover, at ChEH [4], the concentration for half-maximal inhibition (IC50) was 252 ± 81 nM. Besides, the “modality of ChEH inhibition” value at ChEH [5] was “competitive”. For the same compound, the “sEH inhibition (in words)” value at Human sEH was “did not inhibit these enzymes; also recorded: not an inhibitor”. Also, at rat mEH, the “mEH inhibition (in words)” value is “did not inhibit these enzymes; also recorded: not an inhibitor”. Besides, the “stimulation of luciferase expression (ER agonism)” value in the assay on ER (increasing concentrations, without E2) was “did not stimulate the expression of luciferase”. Also, the “inhibition of luciferase stimulation by E2 (ER antagonism)” value in the assay on ER is “did not inhibit luciferase stimulation by 17β-estradiol”. In the assay on B16F10 melanoma tumours (setting [7]), the “survivors at day 50” value turned out to be 40% and the “tumour growth vs control” value is recorded as “significantly inhibited tumour growth”. Moreover, in the assay with B16F10 melanoma tumours (B16F10 tumours, DDA 3.7 μg kg−1, 23 days), the “melanin production in tumour sections (Masson–Fontana)” value is recorded as “increased production of melanin”. For the same compound, in the assay with B16F10 melanoma tumours (B16F10 tumours, DDA 3.7 μg/kg, 23 days), the “intra-tumour immune cell infiltration (CD3, CD11c)” value is “increased infiltration of CD3^+ T lymphocytes and CD11c^+ dendritic cells”. Besides, in the assay on TS/A mammary tumours (setting [8]), the “MFGE8/lactadherin expression in tumour sections (immunohistochemistry)” value is “increased expression of milk fat globule (MFGE8)/lactadherin” and the “neutral lipid droplets in tumour sections (ORO)” value is listed as “increased accumulation of neutral lipid droplets”. Further, the “intra-tumour immune cell infiltration (CD3, CD11c)” value with TS/A mammary tumours (TS/A tumours, DDA 3.7 μg/kg, 30 days) was “increased infiltration of CD3^+ T lymphocytes and CD11c^+ dendritic cells”. Besides, the “animal survival at day 50” value in the assay on TS/A mammary tumours (TS/A, treated every 5 days from day of implantation, DDA 0.37 μg kg−1 s.c.) is reported as 60%. In the assay on B16F10 cells, the melanin content result is recorded as “increased in a concentration-dependent manner up to 2.5 μM DDA” and the tyrosinase activity result is recorded as “increased activity of tyrosinase”. Besides, in the assay on TS/A cells (1 μM DDA), the “increase in ORO staining of neutral lipid droplets vs vehicle” value is 2.4 fold and the “increase in intracellular triglycerides vs vehicle” value is recorded as 7 fold. For the same compound, in the assay on TS/A cells (2.5 μM DDA), the “MFGE8/lactadherin (immunostaining, flow cytometry)” value is listed as “increased”; the “increase in ORO staining of neutral lipid droplets vs vehicle” value came out at 3 fold; the “increase in intracellular triglycerides vs vehicle” value was found to be 9 fold.
For the compound `CC(C)CCC[C@@H](C)[C@H]1CC[C@H]2[C@@H]3[C@H](O)C=C4C[C@@H](O)CC[C@]4(C)[C@H]3CC[C@]12C` [Compound 7α-OHCh, 7α-hydroxycholesterol], on ChEH [1], the IC50 was determined as 12000 ± 2900 nM and the “IC50 of ChEH inhibition, fold higher than DDA” value was determined as 100 fold. The “ChEH inhibition (in words)” value with ChEH [6] is reported as “inhibited ChEH in microsomes from rat liver”.
For `C[C@H](CCCC(C)(C)O)[C@H]1CC[C@H]2[C@@H]3CC=C4C[C@@H](O)CC[C@]4(C)[C@H]3CC[C@]12C` [Compound 25-OHCh], the figures for the “ChEH inhibition (in words)” value on ChEH [1] and in the assay with ChEH [6] were “unable to inhibit ChEH” and “did not inhibit ChEH”, respectively.
For `NCCc1c[nH]cn1` [His, histamine], the “apparent Vmax of DDA formation” value in the assay on mouse brain homogenate is recorded as 0.12±0.04 pmol per mg protein per min.
For `CC(C)CCC[C@@H](C)[C@H]1CC[C@H]2[C@@H]3C(=O)C=C4C[C@@H](O)CC[C@]4(C)[C@H]3CC[C@]12C` [7-ketocholesterol], at ChEH [1], half-maximal inhibition (IC50) required 5090 ± 1400 nM and the “IC50 of ChEH inhibition, fold higher than DDA” value worked out at 42 fold. In addition, the “ChEH inhibition (in words)” value in the assay on ChEH [6] was “inhibited ChEH in microsomes from rat liver”.
As for `CC(C)CCC[C@@H](C)[C@H]1CC[C@H]2[C@@H]3C[C@@H](n4cncc4CCN)[C@@]4(O)C[C@@H](O)CC[C@]4(C)[C@H]3CC[C@]12C` [Compound C17, 5α-hydroxy-6β-[5-(2-amino-ethyl)-imidazol-1-yl]-cholestan-3β-ol], the “ChEH inhibition (in words)” value at ChEH [1] is “did not inhibit ChEH activity”; at ChEH [2] (TSA cells), “inactive against ChEH”; on ChEH [3] (SK-Mel-28 cells), “inactive against ChEH”; at ChEH [4] (B16F10 cells), “inactive against ChEH”.
